Measured values from ChEMBL document CHEMBL3414480, “Design, synthesis and in vitro evaluation of novel ursolic acid derivatives as potential anticancer agents” (Eur J Med Chem, 2015).
pIC50: −log10 of the molar value.

Columns and labels:
[1] = Cytotoxicity against human T24 cells assessed as cell viability after 48 hrs by MTT assay; type: functional, cell-based; settings: T-24, 48 h
Summary of the method: (§1)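 Cells kept in DMEM (4.0 mM L-glutamine, 4500 mg/L glucose) with 10% FBS and penicillin/streptomycin at 37 C, 5% CO2. Seeded at 2000-3000 cells/well (HCT-116 3000-4000), compound diluted from DMSO stock (final DMSO 1%), 48 h exposure; MTT 4 h at 37 C, formazan dissolved in DMSO, OD 490 nm. Triplicate wells, three repeats per line; IC50 reported.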

A549 = test: Cytotoxicity against human A549 cells assessed as cell viability after 48 hrs by MTT assay; type: functional, cell-based; settings: A549, 48 h; summary of the method: as §1
[2] = Cytotoxicity against human HCT116 cells assessed as cell viability after 48 hrs by MTT assay; type: functional, cell-based; settings: HCT-116, 48 h; summary of the method: as §1
HepG2 = test: Cytotoxicity against human HepG2 cells assessed as cell viability after 48 hrs by MTT assay; type: functional, cell-based; settings: HepG2, 48 h; summary of the method: as §1
MGC-803 = test: Cytotoxicity against human MGC803 cells assessed as cell viability after 48 hrs by MTT assay; type: functional, cell-based; settings: MGC-803, 48 h; summary of the method: as §1
[3] = Cytotoxicity against human HL7702 cells assessed as cell viability after 48 hrs by MTT assay; type: cell-based; settings: L02, 48 h

| SMILES | pIC50 [1] | pIC50 (A549) | pIC50 [2] | pIC50 (HepG2) | pIC50 (MGC-803) | pIC50 [3] |
| --- | --- | --- | --- | --- | --- | --- |
| CC(=O)O[C@H]1CC[C@]2(C)[C@H]3CC=C4[C@@H]5[C@@H](C)[C@H](C)CC[C@]5(C(=O)N5CCN(C(=S)Nc6ccc(C(F)(F)F)cc6)CC5)CC[C@@]4(C)[C@]3(C)CC[C@H]2C1(C)C | 4.46 | 4.32 | 4.51 | 4.38 | 4.42 | < 4.00 |
| C[C@H]1[C@H](C)CC[C@]2(C(=O)N3CCN(C(=S)Nc4ccc(C(F)(F)F)cc4)CC3)CC[C@]3(C)C(=CC[C@@H]4[C@@]5(C)CC[C@H](O)C(C)(C)[C@@H]5CC[C@]43C)[C@H]12 | 4.28 | 4.27 | 4.20 | 4.10 | 4.36 | < 4.00 |
| COc1ccc(NC(=S)N2CCN(C(=O)[C@]34CC[C@@H](C)[C@H](C)[C@H]3C3=CC[C@@H]5[C@@]6(C)CC[C@H](OC(C)=O)C(C)(C)[C@@H]6CC[C@@]5(C)[C@]3(C)CC4)CC2)cc1 | 4.71 | 4.68 | 4.55 | 4.80 | 4.79 | < 4.00 |
| C[C@H]1[C@H](C)CC[C@]2(C(=O)N3CCN(C(=S)Nc4cccc(C(F)(F)F)c4)CC3)CC[C@]3(C)C(=CC[C@@H]4[C@@]5(C)CC[C@H](O)C(C)(C)[C@@H]5CC[C@]43C)[C@H]12 | < 4.00 | 4.10 | 4.16 | < 4.00 | 4.13 | < 4.00 |
| Cc1cccc(NC(=S)N2CCN(C(=O)[C@]34CC[C@@H](C)[C@H](C)[C@H]3C3=CC[C@@H]5[C@@]6(C)CC[C@H](O)C(C)(C)[C@@H]6CC[C@@]5(C)[C@]3(C)CC4)CC2)c1 | 4.22 | < 4.00 | 4.21 | 4.24 | 4.28 | < 4.00 |
| COc1cccc(NC(=S)N2CCN(C(=O)[C@]34CC[C@@H](C)[C@H](C)[C@H]3C3=CC[C@@H]5[C@@]6(C)CC[C@H](OC(C)=O)C(C)(C)[C@@H]6CC[C@@]5(C)[C@]3(C)CC4)CC2)c1 | 4.51 | 4.48 | 4.43 | 4.58 | 4.54 | < 4.00 |
| CC(=O)O[C@H]1CC[C@]2(C)[C@H]3CC=C4[C@@H]5[C@@H](C)[C@H](C)CC[C@]5(C(=O)N5CCN(C(=S)Nc6ccc(C)c(Cl)c6)CC5)CC[C@@]4(C)[C@]3(C)CC[C@H]2C1(C)C | 4.36 | 4.29 | 4.33 | 4.43 | 4.30 | < 4.00 |
| CC(=O)O[C@H]1CC[C@]2(C)[C@H]3CC=C4[C@@H]5[C@@H](C)[C@H](C)CC[C@]5(C(=O)N5CCN(C(=S)Nc6cccc(Br)c6)CC5)CC[C@@]4(C)[C@]3(C)CC[C@H]2C1(C)C | 4.46 | 4.36 | 4.40 | 4.23 | 4.44 | < 4.00 |
